Assay outcomes: PubChem BioAssay, several laboratories
This is a sample that favours compounds with a hit; in the whole collection about 2.1% have one here.
MC4R antag cAMP – MC4R antagonists of cAMP signaling, primary screen, cell-based, TR-FRET, antagonist arm of biased-ligand search; Melanocortin receptor 4 (Homo sapiens), P32245; MC4R-expressing cells, MTII-stimulated cAMP, LANCE TR-FRET; inhibition, % at 6.5 µM; 0.48% of 360,000 active;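 active means inhibition above its plate's cutoff, the mean of tested wells on that plate plus 3 SD, cut at about 29% in these data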;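 further: 0% = Melanotan II alone and 100% = Melanotan II plus saturating MCL0020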
Target sequence (P32245 whole entry, looked up): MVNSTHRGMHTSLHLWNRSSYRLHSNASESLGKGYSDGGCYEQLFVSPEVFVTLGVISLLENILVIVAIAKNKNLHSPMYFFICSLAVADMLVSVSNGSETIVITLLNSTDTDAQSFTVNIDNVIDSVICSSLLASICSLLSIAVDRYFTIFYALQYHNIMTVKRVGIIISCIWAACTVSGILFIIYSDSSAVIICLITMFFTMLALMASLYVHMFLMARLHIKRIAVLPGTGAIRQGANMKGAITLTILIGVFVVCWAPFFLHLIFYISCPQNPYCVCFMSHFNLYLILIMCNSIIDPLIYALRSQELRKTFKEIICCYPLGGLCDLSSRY
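Material – human MC4R-expressing U2OS cells · Repeats – no replicates · Detection – TR-FRET with Eu-cAMP and labeled anti-cAMP, 671 nm · Times – compound 30 min, challenge 1 h, detection 1 h · Compound – single nominal compound dose of 6.5 µM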
MC4R ag barr – MC4R agonists recruiting beta-arrestin, primary screen, cell-based, luminescence, agonist arm of biased-ligand search | Melanocortin receptor 4 (Homo sapiens), P32245 | 0.98% of 360,000 active | U2OS MC4R beta-arrestin complementation; percent of melanotan II response, DMSO zero | activation, % at 8.9 µM;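 active means activation above a per-plate cutoff, the mean activation of sample wells on that plate plus 3 SD, cut at about 8% in these data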
SMARCA2 act – SMARCA2 (BRM) function activators, primary screen, cell-based, luminescence, high throughput | MG213 cells, MMTV-luciferase reporter, dexamethasone, overnight | activation, % at 9.1 µM | 1% of 370,000 active; in the data active means activation above about 7.8%;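 further: 0% = vehicle wells and 100% = reference activator wells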
F508del corr – F508del CFTR correction, initial screen, CFBE line, single point | 0.36% of 350,000 active | CFBE cells, YFP halide quenching; stimulated with forskolin plus potentiator P3; % fluorescence drop versus neutral controls | AID 720511, 2013 | activity (quench increase), % at 7.58 µM;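 active means mean added fluorescence quench of at least 8% versus neutral control, with both replicates also reaching 8%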;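 further: cells transiently co-express mutant CFTR-F508del with the halide-sensitive YFP; corrector assay measuring rescue of mutant channel to the surface after 24 h compound exposure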
An asterisk follows results filed as active; x = not tested or not shown; ! = repeats disagree.

SMILES | MC4R antag cAMP | MC4R ag barr | SMARCA2 act | F508del corr
Cc1ccc(-c2n[nH]c(Cc3ccccc3)n2)cc1 | -3 | -3 | 7.9* | 0
O=C(CN1CCOCC1)N[C@@H]1CC[C@H](CCNS(=O)(=O)c2ccccc2F)O[C@@H]1CO | x | x | x | 0
CC(=O)Nc1ccc(-c2cn3ccsc3n2)cc1 | 7 | 0 | 4 | x
CCOC(=O)c1c(NC(=O)C(=O)N/N=C/c2ccccc2O)sc2c1CCCCC2 | 4 | 0 | 0 | 16*
O=C(C[C@H]1C=C[C@@H](NC(=O)CCN2CCCCC2)[C@H](CO)O1)Nc1ccc(-c2ccccc2)cc1 | x | x | x | 1
O=C(N/N=C/c1ccc2c(c1)OCO2)c1sc2cccc(Cl)c2c1Cl | 3 | 8.3* | 0 | x
O=C(Cc1ccc(Cl)cc1)OCC(=O)c1ccc[nH]1 | 2 | 0 | 0 | 23*
COc1ccc(NC(=O)CSc2nnc(Cc3cccs3)n2C)cc1 | 5 | -4 | -2 | 10*
COc1ccccc1Cc1c(-c2ccc(Cl)cc2)nc2ccc(Br)cn12 | x | x | -1 | 10*
COc1ccc(-c2cc(C(=O)O)c(C)o2)cc1OC | 9 | -2 | 7 | x
COc1ccc2c3c([nH]c2c1)[C@H](CO)N(C(=O)Nc1ccc(F)cc1)CC31CCN(S(=O)(=O)c2ccccc2)CC1 | x | x | x | 8.8*
COc1cccc(-c2ccc([C@H]3[C@@H](C#N)N(C(=O)c4ccccn4)[C@@H]3CO)cc2)c1 | x | x | x | -3
CCCNC(=O)N1CC2(CN(CC3CCCCC3)C2)c2c(n(C)c3cc(OC)ccc23)[C@H]1CO | x | x | x | 9.3*
CC(=O)NC(c1ccc(C(C)C)cc1)c1ccc2cccnc2c1O (configuration not stated) | -6 | -4 | -4 | 8.9*
Nc1nc(SCc2ccccc2)c2ncn(C3OC(CO)C(O)C3O)c2n1 (configuration not stated) | -1 | -2 | 2 | 3
C[C@@H]1CN([C@@H](C)CO)C(=O)c2cc(NS(=O)(=O)c3cn(C)cn3)ccc2O[C@@H]1CN(C)C(=O)Nc1ccccc1 | x | x | x | -1
O=C(NCCNc1ccc([N+](=O)[O-])cc1)c1cc(F)c(F)cc1Cl | -1 | -1 | -3 | 2
C=CCn1c(SCC(=O)N(C)C2CCS(=O)(=O)C2)nc2ccccc2c1=O (configuration not stated) | 21 | 0 | 1 | 19*
CCC(CO)NCc1cc(OC)c(OCC(=O)NCCc2ccccc2)cc1Br (configuration not stated) | 2 | -4 | 8.3* | x
COCC#Cc1cnc2c(c1)C(=O)N([C@H](C)CO)C[C@H](C)[C@@H](CN(C)C(=O)CN1CCOCC1)O2 | x | x | x | 0
O=C(NCCN1C(=O)S/C(=C\c2ccc(Cl)c(Cl)c2)C1=O)c1cnccn1 | 6 | 1 | 0 | x
C[C@H](O)C#Cc1ccc2c(c1)O[C@@H](CN(C)C(=O)CC1CC1)[C@H](C)CN([C@@H](C)CO)S2(=O)=O | x | x | x | 2
C[C@@H]1CN([C@@H](C)CO)C(=O)c2cc(N(C)C)ccc2O[C@@H](C)CCCCO[C@H]1CN(C)S(C)(=O)=O | x | x | x | 0
COc1ccc(NC(=O)CC(C)C)c(OC)c1 | 2 | -1 | -2 | x
CC(=O)OCc1nc2ccccc2s1 | 0 | 1 | 7 | x
SMILES | MC4R antag cAMP | MC4R ag barr | SMARCA2 act | F508del corr
CCOC(=O)/C(=N\Nc1ccccc1[N+](=O)[O-])c1csc(N)n1 | -6 | 1 | 0 | 5
CS(=O)(=O)Nc1ccc2c(c1)[C@@H]1C[C@H](CC(=O)N3CCCCC3)O[C@@H](CO)[C@@H]1O2 | x | x | x | 0
CC(=O)N(C)C[C@@H]1Oc2ncc(-c3ccc(F)cc3)cc2C(=O)N([C@@H](C)CO)C[C@H]1C | x | x | x | 3
O=C(C[C@H]1CC[C@@H]2[C@H](COC[C@H](O)CN2Cc2cc(F)ccc2F)O1)N[C@H]1CCN(Cc2ccccc2)C1 | x | x | x | -1
O=C(C#Cc1ccccc1)c1ccc([N+](=O)[O-])cc1 | 23 | -4 | 2 | x
CCOc1cc(/C=C/c2nc3ccccc3c(=O)[nH]2)ccc1O | -12 | 0 | 3 | 3
COc1ccc(-c2cc(=O)c3c(O)cc(O)cc3o2)cc1 | -12 | 2 | 7.9* | 9.8*
